# Reference: ChEMBL document CHEMBL3272198, “Preparation and in vitro antifungal activities of some quinolizidine derived hemiaminals and beta-tert-amino sulfides” (1976)
# Key:
# Format in all cases: functional
# [1] = system: Blastomyces dermatitidis; experiment: Antifungal activity against Blastomyces dermatitidis Gilchrist & Stokes isolate 1107 at 10 ug/ml after 2 weeks (reference value: 35 mm); conditions: Gilchrist & Stokes isolate 1107, 336 h, read-out: DIZ
# Procedure, shortened: (§1)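 Mycelial phase grown on Sabouraud dextrose agar at 25°C. Agar pH was set to 6 before the test solution was added and was 5.0-5.5 after. Test solutions contained HOAc and Me2SO, and solvent and blank controls were included. Each quadrant was center-inoculated with a 2 × 2 mm piece of a 2-week-old mycelial culture. Colony diameter was measured weekly for 3 weeks and reported as total increments (mm). Duplicates were run.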
# [2] = system: Blastomyces dermatitidis; experiment: Antifungal activity against Blastomyces dermatitidis Gilchrist & Stokes isolate 1107 at 100 ug/ml after 3 weeks (reference value: 40 mm); conditions: Gilchrist & Stokes isolate 1107, 504 h, read-out: DIZ; procedure, shortened: as §1
# [3] = system: Blastomyces dermatitidis; experiment: Antifungal activity against Blastomyces dermatitidis Gilchrist & Stokes isolate 1107 at 80 ug/ml after 3 weeks (reference value: 40 mm); conditions: Gilchrist & Stokes isolate 1107, 504 h, read-out: DIZ; procedure, shortened: as §1
# [4] = system: Blastomyces dermatitidis; experiment: Antifungal activity against Blastomyces dermatitidis Gilchrist & Stokes isolate 1107 at 40 ug/ml after 3 weeks (reference value: 40 mm); conditions: Gilchrist & Stokes isolate 1107, 504 h, read-out: DIZ; procedure, shortened: as §1
# [5] = system: Blastomyces dermatitidis; experiment: Antifungal activity against Blastomyces dermatitidis Gilchrist & Stokes isolate 1107 at 10 ug/ml after 3 weeks (reference value: 40 mm); conditions: Gilchrist & Stokes isolate 1107, 504 h, read-out: DIZ; procedure, shortened: as §1
# [6] = system: Histoplasma capsulatum; experiment: Antifungal activity against Histoplasma capsulatum Darling isolate 1098 at 10 ug/ml after 3 weeks (reference value: 28 mm); conditions: Darling isolate 1098, 504 h, read-out: DIZ
# [7] = system: Histoplasma capsulatum; experiment: Antifungal activity against Histoplasma capsulatum Darling isolate 1106 at 100 ug/ml after 1 week (reference value: 14 mm); conditions: Darling isolate 1106, 168 h, read-out: DIZ
# [8] = system: Histoplasma capsulatum; experiment: Antifungal activity against Histoplasma capsulatum Darling isolate 1106 at 20 ug/ml after 1 week (reference value: 14 mm); conditions: Darling isolate 1106, 168 h, read-out: DIZ
# [9] = system: Histoplasma capsulatum; experiment: Antifungal activity against Histoplasma capsulatum Darling isolate 1106 at 10 ug/ml after 1 week (reference value: 14 mm); conditions: Darling isolate 1106, 168 h, read-out: DIZ
# [10] = system: Histoplasma capsulatum; experiment: Antifungal activity against Histoplasma capsulatum Darling isolate 1106 at 100 ug/ml after 2 weeks (reference value: 25 mm); conditions: Darling isolate 1106, 336 h, read-out: DIZ
# [11] = system: Histoplasma capsulatum; experiment: Antifungal activity against Histoplasma capsulatum Darling isolate 1106 at 80 ug/ml after 2 weeks (reference value: 25 mm); conditions: Darling isolate 1106, 336 h, read-out: DIZ
# [12] = system: Histoplasma capsulatum; experiment: Antifungal activity against Histoplasma capsulatum Darling isolate 1106 at 60 ug/ml after 2 weeks (reference value: 25 mm); conditions: Darling isolate 1106, 336 h, read-out: DIZ
# [13] = system: Histoplasma capsulatum; experiment: Antifungal activity against Histoplasma capsulatum Darling isolate 1106 at 40 ug/ml after 2 weeks (reference value: 25 mm); conditions: Darling isolate 1106, 336 h, read-out: DIZ
# [14] = system: Histoplasma capsulatum; experiment: Antifungal activity against Histoplasma capsulatum Darling isolate 1106 at 20 ug/ml after 2 weeks (reference value: 25 mm); conditions: Darling isolate 1106, 336 h, read-out: DIZ
# [15] = system: Histoplasma capsulatum; experiment: Antifungal activity against Histoplasma capsulatum Darling isolate 1106 at 100 ug/ml after 3 weeks (reference value: 31 mm); conditions: Darling isolate 1106, 504 h, read-out: DIZ
# [16] = system: Histoplasma capsulatum; experiment: Antifungal activity against Histoplasma capsulatum Darling isolate 1106 at 60 ug/ml after 3 weeks (reference value: 31 mm); conditions: Darling isolate 1106, 504 h, read-out: DIZ
# [17] = system: Histoplasma capsulatum; experiment: Antifungal activity against Histoplasma capsulatum Darling isolate 1106 at 40 ug/ml after 3 weeks (reference value: 31 mm); conditions: Darling isolate 1106, 504 h, read-out: DIZ
# [18] = system: Blastomyces dermatitidis; experiment: Antifungal activity against Blastomyces dermatitidis Gilchrist & Stokes isolate 1099 at 60 ug/ml after 1 week (reference value: 14 mm); conditions: Gilchrist & Stokes isolate 1099, 168 h, read-out: DIZ
# [19] = system: Blastomyces dermatitidis; experiment: Antifungal activity against Blastomyces dermatitidis Gilchrist & Stokes isolate 1099 at 40 ug/ml after 1 week (reference value: 14 mm); conditions: Gilchrist & Stokes isolate 1099, 168 h, read-out: DIZ
# [20] = system: Blastomyces dermatitidis; experiment: Antifungal activity against Blastomyces dermatitidis Gilchrist & Stokes isolate 1099 at 10 ug/ml after 1 week (reference value: 14 mm); conditions: Gilchrist & Stokes isolate 1099, 168 h, read-out: DIZ; procedure, shortened: as §1
# [21] = system: Blastomyces dermatitidis; experiment: Antifungal activity against Blastomyces dermatitidis Gilchrist & Stokes isolate 1099 at 100 ug/ml after 2 weeks (reference value: 27 mm); conditions: Gilchrist & Stokes isolate 1099, 336 h, read-out: DIZ
# [22] = system: Blastomyces dermatitidis; experiment: Antifungal activity against Blastomyces dermatitidis Gilchrist & Stokes isolate 1099 at 80 ug/ml after 2 weeks (reference value: 27 mm); conditions: Gilchrist & Stokes isolate 1099, 336 h, read-out: DIZ
# [23] = system: Blastomyces dermatitidis; experiment: Antifungal activity against Blastomyces dermatitidis Gilchrist & Stokes isolate 1099 at 100 ug/ml after 3 weeks (reference value: 34 mm); conditions: Gilchrist & Stokes isolate 1099, 504 h, read-out: DIZ; procedure, shortened: as §1
# [24] = system: Blastomyces dermatitidis; experiment: Antifungal activity against Blastomyces dermatitidis Gilchrist & Stokes isolate 1099 at 80 ug/ml after 3 weeks (reference value: 34 mm); conditions: Gilchrist & Stokes isolate 1099, 504 h, read-out: DIZ; procedure, shortened: as §1
# [25] = system: Blastomyces dermatitidis; experiment: Antifungal activity against Blastomyces dermatitidis Gilchrist & Stokes isolate 1099 at 40 ug/ml after 3 weeks (reference value: 34 mm); conditions: Gilchrist & Stokes isolate 1099, 504 h, read-out: DIZ; procedure, shortened: as §1
# [26] = system: Blastomyces dermatitidis; experiment: Antifungal activity against Blastomyces dermatitidis Gilchrist & Stokes isolate 1099 at 10 ug/ml after 3 weeks (reference value: 34 mm); conditions: Gilchrist & Stokes isolate 1099, 504 h, read-out: DIZ; procedure, shortened: as §1
# [27] = system: Blastomyces dermatitidis; experiment: Antifungal activity against Blastomyces dermatitidis Gilchrist & Stokes isolate 1107 at 80 ug/ml after 1 week (reference value: 20 mm); conditions: Gilchrist & Stokes isolate 1107, 168 h, read-out: DIZ
# [28] = system: Blastomyces dermatitidis; experiment: Antifungal activity against Blastomyces dermatitidis Gilchrist & Stokes isolate 1107 at 60 ug/ml after 1 week (reference value: 20 mm); conditions: Gilchrist & Stokes isolate 1107, 168 h, read-out: DIZ
# [29] = system: Blastomyces dermatitidis; experiment: Antifungal activity against Blastomyces dermatitidis Gilchrist & Stokes isolate 1107 at 20 ug/ml after 1 week (reference value: 20 mm); conditions: Gilchrist & Stokes isolate 1107, 168 h, read-out: DIZ; procedure, shortened: as §1
# [30] = system: Blastomyces dermatitidis; experiment: Antifungal activity against Blastomyces dermatitidis Gilchrist & Stokes isolate 1107 at 60 ug/ml after 2 weeks (reference value: 35 mm); conditions: Gilchrist & Stokes isolate 1107, 336 h, read-out: DIZ; procedure, shortened: as §1
# [31] = system: Histoplasma capsulatum; experiment: Antifungal activity against Histoplasma capsulatum Darling isolate 1098 at 80 ug/ml after 1 week (reference value: 12 mm); conditions: Darling isolate 1098, 168 h, read-out: DIZ
# [32] = system: Histoplasma capsulatum; experiment: Antifungal activity against Histoplasma capsulatum Darling isolate 1098 at 20 ug/ml after 1 week (reference value: 12 mm); conditions: Darling isolate 1098, 168 h, read-out: DIZ
# [33] = system: Histoplasma capsulatum; experiment: Antifungal activity against Histoplasma capsulatum Darling isolate 1098 at 10 ug/ml after 1 week (reference value: 12 mm); conditions: Darling isolate 1098, 168 h, read-out: DIZ
# [34] = system: Histoplasma capsulatum; experiment: Antifungal activity against Histoplasma capsulatum Darling isolate 1098 at 80 ug/ml after 2 weeks (reference value: 21 mm); conditions: Darling isolate 1098, 336 h, read-out: DIZ
# [35] = system: Histoplasma capsulatum; experiment: Antifungal activity against Histoplasma capsulatum Darling isolate 1098 at 60 ug/ml after 2 weeks (reference value: 21 mm); conditions: Darling isolate 1098, 336 h, read-out: DIZ
# [36] = system: Histoplasma capsulatum; experiment: Antifungal activity against Histoplasma capsulatum Darling isolate 1098 at 10 ug/ml after 2 weeks (reference value: 21 mm); conditions: Darling isolate 1098, 336 h, read-out: DIZ
# [37] = system: Histoplasma capsulatum; experiment: Antifungal activity against Histoplasma capsulatum Darling isolate 1098 at 80 ug/ml after 3 weeks (reference value: 28 mm); conditions: Darling isolate 1098, 504 h, read-out: DIZ
# [38] = system: Histoplasma capsulatum; experiment: Antifungal activity against Histoplasma capsulatum Darling isolate 1098 at 60 ug/ml after 3 weeks (reference value: 28 mm); conditions: Darling isolate 1098, 504 h, read-out: DIZ
# [39] = system: Histoplasma capsulatum; experiment: Antifungal activity against Histoplasma capsulatum Darling isolate 1098 at 40 ug/ml after 3 weeks (reference value: 28 mm); conditions: Darling isolate 1098, 504 h, read-out: DIZ
smiles,measurement,setting,value
CS[C@@]1(C)CC[C@@H]2CCCCN2C1O (some centres undefined),zone of inhibition at 10 µg/mL,[1],33 mm
same,zone of inhibition at 100 µg/mL,[2],40 mm
same,zone of inhibition at 80 µg/mL,[3],40 mm
same,zone of inhibition at 40 µg/mL,[4],40 mm
same,zone of inhibition at 10 µg/mL,[5],40 mm
same,zone of inhibition at 10 µg/mL,[6],31 mm
same,zone of inhibition at 100 µg/mL,[7],9 mm
same,zone of inhibition at 20 µg/mL,[8],11 mm
same,zone of inhibition at 10 µg/mL,[9],11 mm
same,zone of inhibition at 100 µg/mL,[10],17 mm
same,zone of inhibition at 80 µg/mL,[11],19 mm
same,zone of inhibition at 60 µg/mL,[12],19 mm
same,zone of inhibition at 40 µg/mL,[13],21 mm
same,zone of inhibition at 20 µg/mL,[14],20 mm
same,zone of inhibition at 100 µg/mL,[15],26 mm
same,zone of inhibition at 60 µg/mL,[16],27 mm
same,zone of inhibition at 40 µg/mL,[17],28 mm
same,zone of inhibition at 60 µg/mL,[18],13 mm
same,zone of inhibition at 40 µg/mL,[19],13 mm
same,zone of inhibition at 10 µg/mL,[20],16 mm
same,zone of inhibition at 100 µg/mL,[21],25 mm
same,zone of inhibition at 80 µg/mL,[22],25 mm
same,zone of inhibition at 100 µg/mL,[23],33 mm
same,zone of inhibition at 80 µg/mL,[24],33 mm
same,zone of inhibition at 40 µg/mL,[25],34 mm
same,zone of inhibition at 10 µg/mL,[26],38 mm
same,zone of inhibition at 80 µg/mL,[27],18 mm
same,zone of inhibition at 60 µg/mL,[28],20 mm
same,zone of inhibition at 20 µg/mL,[29],21 mm
same,zone of inhibition at 60 µg/mL,[30],31 mm
same,zone of inhibition at 80 µg/mL,[31],9 mm
same,zone of inhibition at 20 µg/mL,[32],10 mm
same,zone of inhibition at 10 µg/mL,[33],11 mm
same,zone of inhibition at 80 µg/mL,[34],18 mm
same,zone of inhibition at 60 µg/mL,[35],18 mm
same,zone of inhibition at 10 µg/mL,[36],20 mm
same,zone of inhibition at 80 µg/mL,[37],30 mm
same,zone of inhibition at 60 µg/mL,[38],30 mm
same,zone of inhibition at 40 µg/mL,[39],30 mm
